Data from ChEMBL document CHEMBL1138747, “Synthesis and structure--activity relationship in a class of indolebutylpiperazines as dual 5-HT(1A) receptor agonists and serotonin reuptake inhibitors” (J Med Chem, 2004).

Assays:
[1] = target: Sodium-dependent serotonin transporter (Rattus norvegicus, UniProt P31652); assay: Inhibition of [3H]5-HT re-uptake in rat synaptosomes; type: subcellular, Brain
D(2) dopamine receptor = D(2) dopamine receptor (Rattus norvegicus, UniProt P61169); assay: Displacement of [3H]spiperone from dopamine D2 receptor of rat striatal membranes; type: cell membranes, Membrane
Chain of D(2) dopamine receptor (P61169 whole entry): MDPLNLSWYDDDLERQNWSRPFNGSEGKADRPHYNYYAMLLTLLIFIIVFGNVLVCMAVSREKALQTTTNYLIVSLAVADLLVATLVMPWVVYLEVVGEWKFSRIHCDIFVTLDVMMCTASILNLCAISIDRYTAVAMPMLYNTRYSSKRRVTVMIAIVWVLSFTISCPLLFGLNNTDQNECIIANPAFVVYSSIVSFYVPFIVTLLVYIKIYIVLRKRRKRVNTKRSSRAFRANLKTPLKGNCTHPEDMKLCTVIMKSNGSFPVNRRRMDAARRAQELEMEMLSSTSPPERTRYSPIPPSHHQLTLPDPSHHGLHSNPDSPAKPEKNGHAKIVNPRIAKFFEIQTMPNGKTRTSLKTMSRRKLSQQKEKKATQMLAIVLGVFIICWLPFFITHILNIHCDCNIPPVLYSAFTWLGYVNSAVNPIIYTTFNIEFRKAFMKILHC
How it was run: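 IC50 from 5–10 compound concentrations, each in triplicate, taken as the concentration (nM) giving 50% inhibition of specific radioligand binding.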

[2] = target: T1, 5-hydroxytryptamine receptor 1A (Rattus norvegicus, UniProt P19327); assay: Inhibition of 8-OH DPAT binding to rat hydroxytryptamine 1A receptor
T1 sequence (P19327 whole entry): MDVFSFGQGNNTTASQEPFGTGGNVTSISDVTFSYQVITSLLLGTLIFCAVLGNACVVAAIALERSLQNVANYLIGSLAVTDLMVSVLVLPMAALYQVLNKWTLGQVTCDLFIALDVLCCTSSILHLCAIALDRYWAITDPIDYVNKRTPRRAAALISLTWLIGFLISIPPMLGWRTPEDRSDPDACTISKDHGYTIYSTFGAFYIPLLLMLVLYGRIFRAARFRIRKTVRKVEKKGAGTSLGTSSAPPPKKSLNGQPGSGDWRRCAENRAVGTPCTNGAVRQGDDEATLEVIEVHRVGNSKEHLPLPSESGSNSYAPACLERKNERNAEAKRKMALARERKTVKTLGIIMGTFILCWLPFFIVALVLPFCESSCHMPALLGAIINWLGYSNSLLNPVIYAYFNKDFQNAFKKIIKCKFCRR

Rattus norvegicus [3] = assay: Dose required to inhibit ultrasonic vocalisation on peroral administered; type: functional; conditions: po, read-out: ID50 (the source's name)
How it was run: (§1)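 Rat ultrasonic vocalization test. In a priming session, up to 10 grid-floor shocks were given (1.8 mA, 0.3 s, 20 s apart). Rats not vocalizing on three consecutive trials were excluded. Next day, rats were tested 2 h after dosing: five shocks, then vocalization duration recorded over 3 min. ID50 (dose for half-maximal inhibition) came from dose–response curves.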

Rattus norvegicus [4] = assay: Dose required to inhibit ultrasonic vocalisation on subcutaneous administered; type: functional; conditions: sc, read-out: ID50 (the source's name); how it was run: as §1

Chain of Sodium-dependent serotonin transporter (P31652 whole entry): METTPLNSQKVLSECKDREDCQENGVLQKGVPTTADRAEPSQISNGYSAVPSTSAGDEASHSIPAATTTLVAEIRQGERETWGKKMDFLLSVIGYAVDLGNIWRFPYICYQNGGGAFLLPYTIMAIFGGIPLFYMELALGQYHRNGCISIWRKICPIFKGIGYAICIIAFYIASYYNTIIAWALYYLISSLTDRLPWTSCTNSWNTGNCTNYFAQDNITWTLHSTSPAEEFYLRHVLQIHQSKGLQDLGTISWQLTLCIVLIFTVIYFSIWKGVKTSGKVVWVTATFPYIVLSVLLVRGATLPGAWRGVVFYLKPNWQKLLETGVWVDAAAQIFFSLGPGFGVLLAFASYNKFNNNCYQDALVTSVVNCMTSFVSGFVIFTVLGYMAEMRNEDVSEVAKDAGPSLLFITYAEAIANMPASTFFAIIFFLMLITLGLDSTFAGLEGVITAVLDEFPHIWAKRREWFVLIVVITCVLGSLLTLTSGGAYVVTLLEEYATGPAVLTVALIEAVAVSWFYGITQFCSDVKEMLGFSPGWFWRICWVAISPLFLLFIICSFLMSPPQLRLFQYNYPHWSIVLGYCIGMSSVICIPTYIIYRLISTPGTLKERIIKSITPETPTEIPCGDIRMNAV

Compound	IC50 [1] [nM]	IC50 (D(2) dopamine receptor) [nM]	IC50 [2] [nM]	ED50 (Rattus norvegicus [3]) [mg/kg]	ED50 (Rattus norvegicus [4]) [mg/kg]
CCOCCOCCOc1cccc(N2CCN(CCCCc3c[nH]c4ccc(C#N)cc34)CC2)c1C#N	3.2	28	2	–	–
N#Cc1ccc2[nH]cc(CCCCN3CCN(c4ccc5[nH]c(C(N)=O)cc5c4)CC3)c2c1	2	140	14	–	–
COc1ccc2[nH]cc(CCCCN3CCN(c4ccc5c(c4)OCCO5)CC3)c2c1	100	–	–	–	–
N#Cc1ccc2[nH]cc(CCCCN3CCN(c4ccc(O)cc4)CC3)c2c1	0.5	35	6	–	–
N#Cc1ccc2[nH]cc(CCCCN3CCN(c4ccc5c(c4)CCCO5)CC3)c2c1	0.9	< 42	5	–	–
N#Cc1ccc2[nH]cc(CCCCN3CCN(c4ccc5occc5c4C(N)=O)CC3)c2c1	5.5	220	3.3	–	–
N#Cc1ccc2[nH]cc(CCCCN3CCN(c4ccc(O)c(C#N)c4)CC3)c2c1	0.8	43	400	–	–
COC(=O)c1ccc2[nH]cc(CCCCN3CCN(c4ccc5c(c4)OCCO5)CC3)c2c1	50	< 100	0.6	–	–
O/N=C/c1ccc2[nH]cc(CCCCN3CCN(c4ccc5c(c4)OCCO5)CC3)c2c1	5	9.4	0.4	–	–
N#Cc1ccc2[nH]cc(CCCCN3CCN(c4ccc5c(c4)CC(C(N)=O)O5)CC3)c2c1 (centres undefined)	3.1	1400	3.2	–	–
O=C(O)c1ccc2[nH]cc(CCCCN3CCN(c4ccc5c(c4)OCCO5)CC3)c2c1	–	> 100	4	–	–
N#Cc1ccc(N2CCN(CCCCc3c[nH]c4ccc(C#N)cc34)CC2)cc1	1.3	255	1.1	14	–
Fc1ccc2[nH]cc(CCCCN3CCN(c4ccc5c(c4)OCCO5)CC3)c2c1	1	130	5	–	–
N#Cc1ccc2[nH]cc(CCCCN3CCN(c4ccc5c(c4)CCO5)CC3)c2c1	1	13	4	–	–
NC(=O)c1ccc2[nH]cc(CCCCN3CCN(c4ccc5c(c4)OCCO5)CC3)c2c1	60	–	–	–	–
N#Cc1ccc2[nH]cc(CCCCN3CCN(c4ccc5c(c4)OCO5)CC3)c2c1	0.6	4.9	0.7	4	1
N#Cc1ccc2[nH]cc(CCCCN3CCN(c4cccc5nsnc45)CC3)c2c1	1.5	1.4	1	–	–
N#Cc1ccc2[nH]cc(CCCCN3CCN(c4cccc5cc(C(N)=O)oc45)CC3)c2c1	2.6	39	1.9	–	–
COc1cc(C#N)ccc1N1CCN(CCCCc2c[nH]c3ccc(C#N)cc23)CC1	4.1	6	8	–	–
COc1ccc(Cl)cc1N1CCN(CCCCc2c[nH]c3ccc(C#N)cc23)CC1	6.8	–	30	–	–
c1ccc2c(CCCCN3CCN(c4ccc5c(c4)OCCO5)CC3)c[nH]c2c1	10	> 100	8	–	–
N#Cc1ccc2[nH]cc(CCCCN3CCN(c4ccccc4)CC3)c2c1	1	3.8	400	–	–
COc1ccc(N2CCN(CCCCc3c[nH]c4ccc(C#N)cc34)CC2)cc1OC	0.3	40	60	–	–
N#Cc1ccc2[nH]cc(CCCCN3CCN(c4cccc5oc(C(N)=O)cc45)CC3)c2c1	8.5	6.6	1.4	–	–
N#Cc1ccc2[nH]cc(CCCCN3CCN(c4ccc5occc5c4)CC3)c2c1	3.9	8	8.7	–	–

Compound	IC50 [1] [nM]	IC50 (D(2) dopamine receptor) [nM]	IC50 [2] [nM]	ED50 (Rattus norvegicus [3]) [mg/kg]	ED50 (Rattus norvegicus [4]) [mg/kg]
N#Cc1ccc2[nH]cc(CCCCN3CCN(c4ccc5nsnc5c4)CC3)c2c1	3.1	31	2	–	3
N#Cc1ccc2[nH]cc(CCCCN3CCN(c4ccc5c(c4)OCCO5)CC3)c2c1	0.4	5.6	1	–	–
N#Cc1cc2cc(N3CCN(CCCCc4c[nH]c5ccc(F)cc45)CC3)ccc2o1	3	> 100	5	–	–
Clc1ccc2[nH]cc(CCCCN3CCN(c4ccc5c(c4)OCCO5)CC3)c2c1	20	> 100	40	–	–
N#Cc1ccc2[nH]cc(CCCCN3CCN(c4ccccc4C(N)=O)CC3)c2c1	16	47	6.4	–	–
COc1ccc(N2CCN(CCCCc3c[nH]c4ccc(C#N)cc34)CC2)cc1	0.5	46	1	–	–
N#Cc1ccc2[nH]cc(CCCCN3CCN(c4ccc(F)cc4)CC3)c2c1	1	4.2	–	7	3
N#Cc1ccc(N2CCN(CCCCc3c[nH]c4ccc(F)cc34)CC2)cc1	2	> 100	40	–	–
N#Cc1ccc2[nH]cc(CCCCN3CCN(c4ccc(C(N)=O)cc4)CC3)c2c1	0.6	> 270	118	–	–
Fc1ccc2[nH]cc(CCCCN3CCN(c4ccc5c(c4)OCO5)CC3)c2c1	1	< 100	4	–	–
Oc1ccc2[nH]cc(CCCCN3CCN(c4ccc5c(c4)OCCO5)CC3)c2c1	0.5	77	0.2	–	–
N#Cc1ccc2[nH]cc(CCCCN3CCN(c4ccc5oc(C#N)cc5c4)CC3)c2c1	1	> 630	0.4	–	–
N#Cc1ccc2[nH]cc(CCCCN3CCN(c4ccc(C#N)c(C#N)c4)CC3)c2c1	2	–	12	–	–
NC(=O)c1cc2cc(N3CCN(CCCCc4c[nH]c5ccc(F)cc45)CC3)ccc2o1	0.3	> 100	3	–	–
COc1cc(N2CCN(CCCCc3c[nH]c4ccc(C#N)cc34)CC2)ccc1C#N	3.4	–	14	–	–
N#Cc1ccc2[nH]cc(CCCCN3CCN(c4ccc5oc(=O)ccc5c4)CC3)c2c1	0.7	740	0.1	4	0.5
O=Cc1ccc2[nH]cc(CCCCN3CCN(c4ccc5c(c4)OCCO5)CC3)c2c1	1	< 100	0.7	–	–
N#Cc1ccc2[nH]cc(CCCCN3CCN(c4ccc5sc(C(N)=O)cc5c4)CC3)c2c1	0.3	–	3.1	–	–
N#Cc1ccc2[nH]cc(CCCCN3CCN(c4cc(F)c(C#N)c(F)c4)CC3)c2c1	5.4	–	36	–	–
COc1ccccc1N1CCN(CCCCc2c[nH]c3ccc(C#N)cc23)CC1	3	0.7	1	–	–
COc1cccc(N2CCN(CCCCc3c[nH]c4ccc(C#N)cc34)CC2)c1C#N	3.9	1.4	5.6	–	–
O=c1ccc2cc(N3CCN(CCCCc4c[nH]c5ccc(F)cc45)CC3)ccc2o1	0.9	> 100	0.7	–	–
N#Cc1ccc2[nH]cc(CCCCN3CCN(c4c(C#N)cccc4C#N)CC3)c2c1	2	< 100	40	–	–
N#Cc1ccc2[nH]cc(CCCCN3CCN(c4ccc5[nH]ccc5c4)CC3)c2c1	2.4	5.7	1.6	–	–
